Tested on: patients with Rb+ advanced solid tumors or lymphomas
Assay: Safety assessments, adverse events
Assay type: in vivo, human
Procedure, shortened: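 Oral test compound given daily 3-weeks-on/1-week-off in 28-day cycles, with doses escalated by a Bayesian logistic regression model with overdose control. Safety assessments, including ECGs, were done at baseline and at regular intervals. AEs were graded by CTCAE v4.0 and classed as suspected related to treatment. All patients dosed at least once were included; summaries were descriptive per dose level.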

[1] = 900 mg 3-weeks-on/1-week-off, n = 13
[2] = 1,200 mg 3-weeks-on/1-week-off, n = 3
[3] = RDE 600 mg/day 3-weeks-on/1-week-off
[4] = of 67 patients treated at the RDE

For CN(C)C(=O)c1cc2cnc(Nc3ccc(N4CCNCC4)cn3)nc2n1C1CCCC1 [ribociclib], the “Anemia, Grade 3/4, AE suspected related to study treatment” value (“Anemia, Grade 3/4, AE suspected related” below) [1] was 0 n (%), the “Anemia, Grade All, AE suspected related to study treatment” value (“Anemia, Grade All, AE suspected related” for short) [1] was 3 (23) n (%) and the “Appetite decreased, Grade 3/4, AE suspected related to study treatment” value [1] was 0 n (%). The “Appetite decreased, Grade All, AE suspected related to study treatment” value (from here on “Appetite decreased, Grade All”) [1] was 1 (8) n (%), the “Blood creatinine increased, Grade 3/4, AE suspected related to study treatment” value [1] was 0 n (%) and the “Blood creatinine increased, Grade All, AE suspected related to study treatment” value (“Blood creatinine increased, Grade All” below) [1] was 2 (15) n (%). The “Diarrhea, Grade 3/4, AE suspected related to study treatment” value [1] was 0 n (%), the “Diarrhea, Grade All, AE suspected related to study treatment” value (shortened to “Diarrhea, Grade All”) [1] was 5 (39) n (%) and the “Fatigue, Grade 3/4, AE suspected related to study treatment” value (shortened to “Fatigue, Grade 3/4, AE suspected related”) [1] was 0 n (%). The “Fatigue, Grade All, AE suspected related to study treatment” value (“Fatigue, Grade All, AE suspected related” below) [1] was 10 (77) n (%), the “Leukopenia, Grade 3/4, AE suspected related to study treatment” value [1] was 4 (31) n (%) and the “Leukopenia, Grade All, AE suspected related to study treatment” value (from here on “Leukopenia, Grade All”) [1] was 9 (69) n (%). For the same compound, the “Lymphopenia, Grade 3/4, AE suspected related to study treatment” value [1] was 4 (31) n (%), the “Lymphopenia, Grade All, AE suspected related to study treatment” value (“Lymphopenia, Grade All” below) [1] was 4 (31) n (%) and the “Nausea, Grade 3/4, AE suspected related to study treatment” value (“Nausea, Grade 3/4, AE suspected related” below) [1] was 0 n (%). The “Nausea, Grade All, AE suspected related to study treatment” value (“Nausea, Grade All, AE suspected related” for short) [1] was 6 (46) n (%), the “Neutropenia, Grade 3/4, AE suspected related to study treatment” value [1] was 5 (39) n (%) and the “Neutropenia, Grade All, AE suspected related to study treatment” value (from here on “Neutropenia, Grade All”) [1] was 9 (69) n (%). For the same compound, the “Thrombocytopenia, Grade 3/4, AE suspected related to study treatment” value [1] was 0 n (%), the “Thrombocytopenia, Grade All, AE suspected related to study treatment” value (“Thrombocytopenia, Grade All” for short) [1] was 6 (46) n (%) and the “Vomiting, Grade 3/4, AE suspected related to study treatment” value [1] was 0 n (%). The “Vomiting, Grade All, AE suspected related to study treatment” value (from here on “Vomiting, Grade All”) [1] was 3 (23) n (%), the “Anemia, Grade 3/4, AE suspected related” value [2] was 1 (33) n (%) and the “Anemia, Grade All, AE suspected related” value [2] was 3 (100) n (%). For the same compound, the “Appetite decreased, Grade 3/4, AE suspected related to study treatment” value [2] was 0 n (%), the “Appetite decreased, Grade All” value [2] was 0 n (%) and the “Blood creatinine increased, Grade 3/4, AE suspected related to study treatment” value [2] was 0 n (%). The “Blood creatinine increased, Grade All” value [2] was 0 n (%), the “Diarrhea, Grade 3/4, AE suspected related to study treatment” value [2] was 0 n (%) and the “Diarrhea, Grade All” value [2] was 2 (67) n (%). The “Fatigue, Grade 3/4, AE suspected related” value [2] was 0 n (%), the “Fatigue, Grade All, AE suspected related” value [2] was 3 (100) n (%) and the “Leukopenia, Grade 3/4, AE suspected related to study treatment” value [2] was 0 n (%). The “Leukopenia, Grade All” value [2] was 0 n (%), the “Lymphopenia, Grade 3/4, AE suspected related to study treatment” value [2] was 0 n (%) and the “Lymphopenia, Grade All” value [2] was 0 n (%). The “Nausea, Grade 3/4, AE suspected related” value [2] was 0 n (%), the “Nausea, Grade All, AE suspected related” value [2] was 3 (100) n (%) and the “Neutropenia, Grade 3/4, AE suspected related to study treatment” value [2] was 1 (33) n (%). For the same compound, the “Neutropenia, Grade All” value [2] was 2 (67) n (%), the “Thrombocytopenia, Grade 3/4, AE suspected related to study treatment” value [2] was 1 (33) n (%) and the “Thrombocytopenia, Grade All” value [2] was 2 (67) n (%). The “Vomiting, Grade 3/4, AE suspected related to study treatment” value [2] was 0 n (%), the “Vomiting, Grade All” value [2] was 3 (100) n (%) and the “Anemia, Grade 3/4, AE suspected related” value (All doses, N = 132) was 4 (3) n (%). For the same compound, the “Anemia, Grade All, AE suspected related” value (All doses, N = 132) was 34 (26) n (%), the “Appetite decreased, Grade 3/4, AE suspected related to study treatment” value (All doses, N = 132) was 0 n (%) and the “Appetite decreased, Grade All” value (All doses, N = 132) was 13 (10) n (%). The “Blood creatinine increased, Grade 3/4, AE suspected related to study treatment” value (All doses, N = 132) was 0 n (%), the “Blood creatinine increased, Grade All” value (All doses, N = 132) was 14 (11) n (%) and the “Diarrhea, Grade 3/4, AE suspected related to study treatment” value (All doses, N = 132) was 2 (2) n (%). The “Diarrhea, Grade All” value (All doses, N = 132) was 31 (23) n (%), the “Fatigue, Grade 3/4, AE suspected related” value (All doses, N = 132) was 3 (2) n (%) and the “Fatigue, Grade All, AE suspected related” value (All doses, N = 132) was 59 (45) n (%). For the same compound, the “Leukopenia, Grade 3/4, AE suspected related to study treatment” value (All doses, N = 132) was 22 (17) n (%), the “Leukopenia, Grade All” value (All doses, N = 132) was 57 (43) n (%) and the “Lymphopenia, Grade 3/4, AE suspected related to study treatment” value (All doses, N = 132) was 21 (16) n (%). The “Lymphopenia, Grade All” value (All doses, N = 132) was 32 (24) n (%), the “Nausea, Grade 3/4, AE suspected related” value (All doses, N = 132) was 2 (2) n (%) and the “Nausea, Grade All, AE suspected related” value (All doses, N = 132) was 56 (42) n (%). For the same compound, the “Neutropenia, Grade 3/4, AE suspected related to study treatment” value (All doses, N = 132) was 36 (27) n (%), the “Neutropenia, Grade All” value (All doses, N = 132) was 60 (46) n (%) and the “Thrombocytopenia, Grade 3/4, AE suspected related to study treatment” value (All doses, N = 132) was 10 (8) n (%). For the same compound, the “Thrombocytopenia, Grade All” value (All doses, N = 132) was 40 (30) n (%), the “Vomiting, Grade 3/4, AE suspected related to study treatment” value (All doses, N = 132) was 0 n (%) and the “Vomiting, Grade All” value (All doses, N = 132) was 34 (26) n (%). The “grade 3/4 neutropenia” value [3] was 28%, the “grade 3/4 thrombocytopenia” value [3] was 9% and the “treatment-related fatigue, grade 3/4” value (all 132 patients) was 2%. The “treatment-related nausea, grade 3/4” value (all 132 patients) was 2%, the “treatment-related neutropenia, all-grade” value (all 132 patients) was 46% and the clinically significant arrhythmias (all patients) was “No clinically significant arrhythmias were observed”. The “patients requiring dose reduction to 400 mg/day” value [4] was 16 and the “patients with dose interruption without reduction” value [4] was 13.
